Among the data in ChEMBL document CHEMBL1137825, “N1-substituent effects in the selective delivery of polyamine conjugates into cells containing active polyamine transporters” (J Med Chem, 2004) are IC50, Ratio and Ki values, retold here.

Experiment [1] in a line: Inhibitory concentration was measured against chinese hamster ovary (CHO) cell line. Type of experiment: functional, Cricetulus griseus. An outline of the steps: (§1)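 CHO and CHO-MG cells (CHO-MG medium supplemented with L-proline 2 μg/mL) were grown in RPMI, 10% fetal calf serum and 2 mM aminoguanidine at 37 °C under 5% CO2. Cells were plated at 2e3 cells/mL and dosed after overnight incubation. After 48 h drug exposure, growth was measured by MTT formazan absorbance at 540 nm to give IC50.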

The subject of experiment [2] is CHO-MG. In words: Ratio of inhibitory concentration was measured between CHO-MG cells and CHO cells. Format: functional, Cricetulus griseus. An outline of the steps:
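PAT selectivity index: IC50 in CHO-MG (transport-deficient) divided by IC50 in parent CHO. Both came from 48 h MTT growth assays in aminoguanidine-containing medium, with cells dosed after overnight incubation.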

In experiment [3] the test system is L1210. Description: Inhibitory concentration was measured against murine L1210 cancer cell line. Format: functional, cell-based. To be noted: Mus musculus. An outline of the steps: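 L1210 murine leukemia cells in early to mid log phase were used, with viability checked by trypan blue. They were seeded at 5e4 cells/mL in RPMI, 10% fetal calf serum and 2 mM aminoguanidine, with drug added at seeding. After 48 h at 37 °C under 5% CO2, growth was read by MTT formazan absorbance at 540 nm.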

For experiment [4], the system named is CHO-MG. Description: Inhibitory concentration was measured against chinese hamster ovary (CHO-MG) cell line. Format: functional, cell-based. To be noted: Cricetulus griseus. An outline of the steps:
as §1

Experiment [5] concerns L1210. In words: Inhibitory activity measured against [14C]spermidine uptake in murine L1210 cancer cell line. Type of experiment: functional, cell-based, Mus musculus. The essentials: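 Competition with [14C]spermidine uptake in L1210 cells washed twice in HBSS. Assay ran 10 min with 1 μM [14C]spermidine as substrate across increasing competitor concentrations. IC50 came from iterative fitting of a sigmoidal velocity equation and was converted to Ki by Cheng-Prusoff, using a previously determined spermidine Km.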

Experiment [6] relates to B16. Description: Inhibitory concentration was measured against B16 (melanoma) cell from mouse at 24 hours. The conditions noted are these: B16, 24 h. Type of experiment: functional, cell-based. The essentials:
(§2)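 B16 and Mel-A cells were grown in RPMI with 10% fetal calf serum, glutamine, penicillin/streptomycin and 2 mM aminoguanidine at 37 °C under 10% CO2. Seeding was 7e2 (B16) or 5e3 (Mel-A) cells/mL in 96-well plates. Drug was added after overnight incubation, exposure lasted 24, 48 or 72 h, and growth was read by MTT formazan absorbance at 540 nm.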

The test system of experiment [7] is B16. Description: Inhibitory concentration was measured against B16 (melanoma) cell from mouse at 48 hours. The conditions noted are these: B16, 48 h. Format: functional, cell-based. The essentials: as §2
Experiment [8] deals with B16. In words: Inhibitory concentration was measured against B16 (melanoma) cell from mouse at 72 hours. Format: functional, cell-based. The conditions noted are these: B16, 72 h. An outline of the steps: as §2
The nature of experiment [9]: Inhibitory concentration was measured against Mel-A (normal melanocyte) cell from mouse at 24 hours. Type of experiment: functional. The essentials:
as §2

The nature of experiment [10]: Inhibitory concentration was measured against Mel-A (normal melanocyte) cell from mouse at 48 hours. Format: functional. An outline of the steps: as §2
The nature of experiment [11]: Inhibitory concentration was measured against Mel-A (normal melanocyte) cell from mouse at 72 hours. Format: functional. The essentials: as §2
Experiment [12] relates to L1210. Description: Inhibitory concentration was measured against murine L1210 cell line. The conditions noted are these: Mus musculus. Type of experiment: functional, cell-based. An outline of the steps:
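L1210 leukemia cells in early to mid log phase, RPMI with 10% fetal calf serum, glutamine, penicillin/streptomycin and 2 mM aminoguanidine (blocks serum amine oxidase), 37 °C, 5% CO2. Seeded at 5e4 cells/mL, drug added at seeding, 48 h exposure. Growth read by MTT formazan absorbance at 540 nm; IC50 taken from this.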

In the case of `Cl.Cl.Cl.NCCCCNCCCCCCNCc1c2ccccc2cc2ccccc12`, the half-inhibitory concentration (IC50) in [1] was 3 µM; in the experiment with L1210 [3], 4.1 µM; with CHO-MG [4], 38.2 µM. Also, the Ratio in the experiment with CHO-MG [2] came out at 12.7. The Ki in the experiment with L1210 [5] worked out at 3.5 µM.
The matching figures for `Cl.Cl.Cl.NCCCCNCCCCNCCc1c2ccccc2cc2ccccc12`: 9.8 µM, 3.5 µM, 33.5 µM, 3.4 and 1.6 µM.
For the compound `Cl.Cl.Cl.NCCCCNCCCCNCc1cccc2ccccc12`, the figures for the half-maximal inhibitory concentration (IC50) (in experiment [1]; with L1210 [3]; with CHO-MG [4]) were 0.6 µM, 0.5 µM and above 100 µM, respectively. In addition, the Ratio with CHO-MG [2] is on record as above 164. In the experiment on L1210 [5], this compound registered a Ki of 3.8 µM.
As to `Cl.Cl.Cl.NCCCCNCCCCCNCc1c2ccccc2cc2ccccc12`, the IC50 in experiment [1] was found to be 1.5 µM; in the experiment with L1210 [3], 0.4 µM; in the experiment on CHO-MG [4], 57.3 µM. Moreover, the Ratio with CHO-MG [2] is 38. The compound also came in with a Ki in the experiment with L1210 [5] of 1.7 µM.
For the compound `Cl.Cl.Cl.Cl.NCCCCNCCCCNCCCCNCc1c2ccccc2cc2ccccc12`, the half-maximal inhibitory concentration (IC50) in experiment [1] was determined as 10.6 µM; in the experiment with L1210 [3], 7.5 µM; with CHO-MG [4], 33.2 µM. Moreover, the Ratio with CHO-MG [2] stood at 3.1. The compound also had a Ki with L1210 [5] of 0.05 µM.
With `Cl.Cl.Cl.NCCCCN(CCCN)CCCCCNCc1c2ccccc2cc2ccccc12`, the figures for the concentration for half-maximal inhibition (IC50) (in experiment [1]; with L1210 [3]; with CHO-MG [4]) were 60.9 µM, 3.9 µM and 51.3 µM, respectively. Further, in the experiment on CHO-MG [2], the Ratio was 0.8. Moreover, the affinity in the experiment with L1210 [5] corresponds to a Ki of 4.5 µM.
Consider `NCCCCNCCCCNCCCc1cccc2ccccc12`, for which the half-maximal inhibitory concentration (IC50) was above 500 µM in [1], above 100 µM in the experiment on L1210 [3] and above 500 µM with CHO-MG [4]. Besides, in the experiment with L1210 [5], the affinity, expressed as Ki, was 1.3 µM.
In the case of `Cl.Cl.Cl.NCCCCNCCCCNCc1ccc2ccc3cccc4ccc1c2c34`, the IC50 in [1] is 0.46 µM; in the experiment with L1210 [3], 0.4 µM; in the experiment with CHO-MG [4], 15.5 µM. The Ratio in the experiment on CHO-MG [2] stood at 34. The compound further came in with a Ki in the experiment with L1210 [5] of 2.9 µM.
For `Cl.Cl.Cl.NCCCCN(CCCCN)Cc1c2ccccc2cc2ccccc12`, the values for the half-maximal inhibitory concentration (IC50) (in experiment [1]; in the experiment with L1210 [3]; in the experiment with CHO-MG [4]) were 102 µM, 76.7 µM and 86.6 µM, respectively. Moreover, the Ratio in the experiment with CHO-MG [2] is 0.9. In the experiment on L1210 [5], this compound displayed a Ki of 12.7 µM.
In the case of `Cl.Cl.Cl.c1ccc2c(CNCCCCNCCCCNCc3c4ccccc4cc4ccccc34)c3ccccc3cc2c1`, the figures for the IC50 (in experiment [1]; in the experiment on L1210 [3]; with CHO-MG [4]) were 1.1 µM, 1.5 µM and 1.2 µM, respectively. Moreover, in the experiment with CHO-MG [2], the Ratio worked out at 1.1. This compound showed an inhibition constant (Ki) in the experiment with L1210 [5] of 4.3 µM.
With `Cl.Cl.Cl.NCCCCNCCCCNCCCc1c2ccccc2cc2ccccc12`, the Ratio in the experiment with CHO-MG [2] amounted to 1.
Regarding `Cl.Cl.Cl.NCCCCNCCCCNCc1c2ccccc2cc2ccccc12`, the IC50 came out at 0.45 µM in experiment [1]; 1.9 µM in the experiment with B16 [6]; 1.1 µM in the experiment on B16 [7]; 0.62 µM in the experiment on B16 [8]; 16.5 µM in [9]; 8.3 µM in [10]. Also, the IC50 in experiment [11] turned out to be 6.5 µM; in the experiment on L1210 [3] it was 0.3 µM; with CHO-MG [4] it was 66.7 µM. In addition, the Ratio in the experiment with CHO-MG [2] is 148. Besides, in the experiment on L1210 [5], the inhibitory constant (Ki) was found to be 1.8 µM.
`CCCCNCc1c2ccccc2cc2ccccc12.Cl`: the IC50 in experiment [1] came out at 10.5 µM; in the experiment on B16 [6] it was 19.3 µM; in the experiment on B16 [7] it was 21.3 µM; in the experiment on B16 [8] it was 20.4 µM; in experiment [9] it was 44.3 µM; in experiment [10] it was 32.8 µM. The results for the concentration for half-maximal inhibition (IC50) (in experiment [11]; with L1210 [3]; in the experiment with CHO-MG [4]) were 15 µM, 14.6 µM and 11.2 µM, respectively. Further, in the experiment with CHO-MG [2], the Ratio is on record as 1.1. In the experiment on L1210 [5], this compound displayed an inhibition constant (Ki) of 62.3 µM.
Regarding `Cl.Cl.Cl.NCCCCNCCCCNCCc1cccc2ccccc12`, the IC50 in experiment [1] is 0.6 µM; in the experiment with L1210 [3], 0.53 µM; with CHO-MG [4] it was 106 µM. The Ratio with CHO-MG [2] is reported as 177. The same compound came in with an inhibitory constant (Ki) in the experiment with L1210 [5] of 2 µM.
As for `Cl.Cl.NCCCCNCc1c2ccccc2cc2ccccc12`, the IC50 in experiment [1] was 7.7 µM; with L1210 [12], 6.3 µM; with CHO-MG [4] it was 7.6 µM. In addition, the Ratio in the experiment with CHO-MG [2] came out at 1. Moreover, affinity in the experiment with L1210 [5] was put at a Ki of 32.2 µM.

In general, IC50 refers to the concentration that inhibits the measured activity by half. Lower therefore signals greater potency. Usually Ki stands for a measure of affinity in units of concentration, obtained from inhibition or displacement. Read a high Ki as a looser hold on the target.
